Assay [1] deals with Delta-type opioid receptor (Homo sapiens) (UniProt P41143). The following applies: CHO.
The target in assay [2] is Kappa-type opioid receptor (Homo sapiens) (UniProt P41145). Conditions: CHO.
In assay [3] the target is Mu-type opioid receptor (Homo sapiens) (UniProt P35372). The following applies: CHO.
Assay [4] deals with Kappa-type opioid receptor (Cavia porcellus, UniProt P41144). Kind of assay: Ability to displace [3H]U-69593 from Opioid receptor kappa 1 of guinea pig brain. Put shortly: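 Competitive radioligand binding in guinea pig brain tissue, using tritiated U69,593, a κ-selective agonist, as the displaced ligand. Affinity is reported as Ki.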
Kappa-type opioid receptor, sequence (P41144 whole entry): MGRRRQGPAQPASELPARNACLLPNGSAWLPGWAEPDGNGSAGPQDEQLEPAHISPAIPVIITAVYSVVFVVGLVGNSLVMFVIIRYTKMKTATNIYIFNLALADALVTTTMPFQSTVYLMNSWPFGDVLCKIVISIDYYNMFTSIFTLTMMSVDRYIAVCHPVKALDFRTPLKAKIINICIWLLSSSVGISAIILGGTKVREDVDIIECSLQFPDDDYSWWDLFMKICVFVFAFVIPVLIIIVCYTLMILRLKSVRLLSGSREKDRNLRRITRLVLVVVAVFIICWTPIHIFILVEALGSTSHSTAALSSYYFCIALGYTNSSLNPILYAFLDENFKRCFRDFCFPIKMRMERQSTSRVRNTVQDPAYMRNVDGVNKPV
For assay [5], the target named is Mu-type opioid receptor (Rattus norvegicus, UniProt P33535). Kind of assay: Ability to displace [3H]DAMGO from Opioid receptor mu 1 of rat brain. It counts as tissue-based. Put shortly:
(§1)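 Radioligand displacement binding giving Ki values. Rat brain tissue was used for the μ site (tritiated μ-selective ligand) and the δ site ([3H]DADLE, δ-selective). Guinea pig brain tissue was used for the κ site ([3H]U69,593, a κ-selective agonist).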

Assay [6] addresses Delta-type opioid receptor (Rattus norvegicus, UniProt P33533). Kind of assay: Ability to displace [3H]DADLE from Opioid receptor delta 1 of rat brain. It counts as tissue-based. Put shortly:
as §1

The target of assay [7] is Opioid receptors; mu & delta (Homo sapiens) (UniProt P41143+P35372). The assay can be described thus: Selectivity ratio of Ki at mu opioid receptor to Ki at kappa opioid receptor. It counts as protein assay.
Opioid receptors; mu & delta (Homo sapiens), sequence (P35372 whole entry, looked up): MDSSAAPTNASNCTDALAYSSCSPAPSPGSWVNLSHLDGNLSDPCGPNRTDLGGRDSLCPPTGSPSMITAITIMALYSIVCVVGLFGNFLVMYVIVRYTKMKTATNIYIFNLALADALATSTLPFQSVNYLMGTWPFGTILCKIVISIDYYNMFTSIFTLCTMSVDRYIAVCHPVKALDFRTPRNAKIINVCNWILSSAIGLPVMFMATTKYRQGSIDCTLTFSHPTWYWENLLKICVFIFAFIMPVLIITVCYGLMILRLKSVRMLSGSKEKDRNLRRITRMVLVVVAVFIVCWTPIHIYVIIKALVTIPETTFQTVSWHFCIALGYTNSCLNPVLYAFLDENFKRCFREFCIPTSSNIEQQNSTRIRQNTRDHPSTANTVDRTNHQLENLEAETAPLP
Opioid receptors; mu & delta (Homo sapiens), sequence (P41143 whole entry, looked up): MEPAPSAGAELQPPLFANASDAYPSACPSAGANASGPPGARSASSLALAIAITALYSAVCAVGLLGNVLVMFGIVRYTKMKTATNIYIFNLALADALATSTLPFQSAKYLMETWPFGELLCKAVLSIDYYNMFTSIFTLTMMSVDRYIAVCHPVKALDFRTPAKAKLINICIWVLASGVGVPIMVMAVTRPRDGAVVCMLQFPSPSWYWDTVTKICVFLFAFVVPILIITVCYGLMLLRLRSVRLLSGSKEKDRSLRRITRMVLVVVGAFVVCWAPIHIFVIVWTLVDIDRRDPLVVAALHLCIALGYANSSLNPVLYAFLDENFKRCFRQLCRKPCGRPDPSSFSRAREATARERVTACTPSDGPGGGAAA
In assay [8] the target is Opioid receptors; delta & kappa (Homo sapiens) (UniProt P41145+P41143). Kind of assay: Selectivity ratio of Ki at delta opioid receptor to Ki at kappa opioid receptor. It counts as protein assay.
Opioid receptors; delta & kappa (Homo sapiens), sequence (P41143 whole entry, looked up): as above
Opioid receptors; delta & kappa (Homo sapiens), sequence (P41145 whole entry, looked up): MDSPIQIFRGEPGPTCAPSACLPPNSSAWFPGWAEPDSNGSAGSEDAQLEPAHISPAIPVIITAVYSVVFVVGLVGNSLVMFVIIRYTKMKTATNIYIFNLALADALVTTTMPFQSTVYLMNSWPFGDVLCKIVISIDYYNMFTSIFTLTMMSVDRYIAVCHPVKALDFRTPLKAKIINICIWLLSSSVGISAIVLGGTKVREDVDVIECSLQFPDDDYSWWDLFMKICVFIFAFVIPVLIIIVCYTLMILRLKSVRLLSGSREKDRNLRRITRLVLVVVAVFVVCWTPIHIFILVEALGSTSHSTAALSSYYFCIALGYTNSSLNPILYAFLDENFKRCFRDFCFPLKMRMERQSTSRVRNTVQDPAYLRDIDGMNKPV

Mu-type opioid receptor, sequence (P33535 whole entry): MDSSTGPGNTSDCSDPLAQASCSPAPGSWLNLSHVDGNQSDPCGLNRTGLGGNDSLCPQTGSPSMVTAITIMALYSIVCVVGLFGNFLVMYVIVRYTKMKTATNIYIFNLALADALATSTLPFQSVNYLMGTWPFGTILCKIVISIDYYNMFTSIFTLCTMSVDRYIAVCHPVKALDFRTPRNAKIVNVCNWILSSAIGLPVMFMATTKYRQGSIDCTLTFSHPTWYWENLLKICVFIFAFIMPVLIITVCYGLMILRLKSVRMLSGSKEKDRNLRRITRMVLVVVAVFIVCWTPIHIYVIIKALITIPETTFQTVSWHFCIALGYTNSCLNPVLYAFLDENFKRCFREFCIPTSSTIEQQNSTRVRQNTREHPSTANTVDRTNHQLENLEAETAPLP
Delta-type opioid receptor, sequence (P33533 whole entry): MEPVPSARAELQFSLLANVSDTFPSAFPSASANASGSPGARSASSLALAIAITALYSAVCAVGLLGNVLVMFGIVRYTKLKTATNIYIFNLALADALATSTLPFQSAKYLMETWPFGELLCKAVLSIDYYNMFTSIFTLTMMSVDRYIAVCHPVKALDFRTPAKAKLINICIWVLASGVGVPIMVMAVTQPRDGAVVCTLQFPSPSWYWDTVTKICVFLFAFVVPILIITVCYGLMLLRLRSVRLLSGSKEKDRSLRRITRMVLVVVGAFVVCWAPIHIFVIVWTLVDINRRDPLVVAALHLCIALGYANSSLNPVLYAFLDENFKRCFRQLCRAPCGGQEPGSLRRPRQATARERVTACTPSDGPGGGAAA
Mu-type opioid receptor (Homo sapiens), sequence (P35372 whole entry): as the sequence (P35372 whole entry, looked up) above
Delta-type opioid receptor (Homo sapiens), sequence (P41143 whole entry): as the sequence (P41143 whole entry, looked up) above
Kappa-type opioid receptor (Homo sapiens), sequence (P41145 whole entry): as the sequence (P41145 whole entry, looked up) above

In the case of `Oc1ccc2c3c1O[C@H]1c4[nH]c5c(c4C[C@@]4(O)[C@@H](C2)N(CC2CC2)CC[C@]314)C[C@@]1(O)[C@H]2Cc3ccc(O)c4c3[C@@]1(CCN2CC1CC1)[C@H]5O4`, the Ke in assay [1] amounted to 4.6 nM; in assay [2], 0.04 nM; in assay [3] it was 19 nM.

Consider `CC1CN(CCCc2ccccc2)C2C[C@H](N)CC1(c1cccc(O)c1)C2` (single isomer, unassigned; (+)) [listing 1 of 2 here], for which the Ki in assay [4] worked out at 893 nM; in assay [5], 207 nM; in assay [6] it was 246 nM.

On to `CC1CN(CCCc2ccccc2)C2C[C@H](N)CC1(c1cccc(O)c1)C2` (single isomer, unassigned; (-)) [listing 1 of 2 here], for which the results for the Ki in assay [4], in assay [5] and in assay [6] were 122 nM, 3.3 nM and 14.7 nM, respectively.

With `CC1CN(CCCc2ccccc2)C2C[C@H](N)CC1(c1cccc(O)c1)C2` (single isomer, unassigned; (+)) [listing 2 of 2 here], the values for the Ratio in assay [7] and in assay [8] were 0.23 and 0.27, respectively.

For the compound `CC1CN(CCCc2ccccc2)C2C[C@H](N)CC1(c1cccc(O)c1)C2` (single isomer, unassigned; (-)) [listing 2 of 2 here], the Ratio in assay [7] is 0.03; in assay [8], 0.1.

A word on the Ki: it is the equilibrium dissociation constant of an inhibitor or competing ligand from its target. Read a high Ki as weaker binding.

For the origin of these results see ChEMBL document CHEMBL1135969, “Discovery of an opioid kappa receptor selective pure antagonist from a library of N-substituted 4beta-methyl-5-(3-hydroxyphenyl)morphans” (J Med Chem, 2002).
